Values after ≈ are worked out from the molar mass of the structure shown. Active and inactive are the calls of the source. The rule behind the calls is not given here. Positions of bridges follow the written chain, without caps; N, C: chain ends. Residues, ends and D or L forms follow the SMILES beside them.
What was measured:
[1] = test system: Salmonella enterica subsp. enterica serovar Newport; assay: Inhibition of oxygen consumption in Salmonella newport clinical isolate at 0.25 uM after 35 mins by Gilson Clarke oxygraph analysis; format: functional
Summary of the method: (§1)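 Cells were held 35 min at 37 °C with peptide at the stated concentration. Respiration rate over the next 5 min was measured polarographically with a Clark electrode oxygraph at 37 °C. Results are percent of a peptide-free control; three independent experiments, mean ± SD.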

[2] = test system: Escherichia coli; assay: Antibacterial activity against Escherichia coli MC4100 after 24 hrs by liquid growth inhibition assay; format: functional; conditions: MC4100, 24 h
Summary of the method: (§2)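 Liquid broth microdilution in LB. Peptide stocks were made in 20% methanol/water (1 or 2.5 mM), then serially doubled in water to final 0.01–100 or 0.5–250 µM. Inoculum was diluted to OD620 0.02–0.05. Plates ran 24 h at 37 °C and were read at OD620. MIC was the lowest concentration giving 100% growth inhibition (0.05 AU). Triplicate wells, three repeat experiments.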

[3] = test system: Escherichia coli; assay: Antibacterial activity against Escherichia coli DH5alpha after 24 hrs by liquid growth inhibition assay; format: functional; conditions: DH5[alpha]; summary of the method: as §2
[4] = Antibacterial activity against Salmonella choleraesuis ATCC 10708 after 24 hrs by liquid growth inhibition assay; format: functional, Salmonella enterica subsp. enterica serovar Choleraesuis; conditions: Salmonella enterica, ATCC 10708, 24 h
[5] = test system: Salmonella paratyphi; assay: Antibacterial activity against Salmonella paratyphi after 24 hrs by liquid growth inhibition assay; format: functional, Salmonella enterica subsp. enterica serovar Paratyphi A; conditions: Salmonella enterica
[6] = test system: Salmonella enterica subsp. enterica serovar Montevideo; assay: Antibacterial activity against Salmonella montevideo 20 up to 250 uM after 24 hrs by liquid growth inhibition assay; format: functional; summary of the method: as §2
[7] = test system: Salmonella enterica subsp. enterica serovar Heidelberg; assay: Antibacterial activity against Salmonella heidelberg ATCC 8326 up to 250 uM after 24 hrs by liquid growth inhibition assay; format: functional; summary of the method: as §2
[8] = test system: Salmonella typhimurium; assay: Antibacterial activity against Salmonella Typhimurium ATCC 13311 up to 250 uM after 24 hrs by liquid growth inhibition assay; format: functional, organism-based; conditions: Salmonella enterica subsp. enterica serovar Typhimurium; summary of the method: as §2
[9] = test system: Salmonella typhimurium; assay: Antibacterial activity against Salmonella Typhimurium AFLB 25 after 24 hrs by liquid growth inhibition assay; format: functional, Salmonella enterica subsp. enterica serovar Typhimurium; conditions: Salmonella enterica, AFLB 25, 24 h; summary of the method: as §2
[10] = test system: Salmonella enteritidis; assay: Antibacterial activity against Salmonella enteritidis AFLB 81 after 24 hrs by liquid growth inhibition assay; format: functional, Salmonella enterica subsp. enterica serovar Enteritidis; conditions: Salmonella enterica, AFLB 81, 24 h; summary of the method: as §2
[11] = test system: Salmonella enteritidis; assay: Antibacterial activity against Salmonella enteritidis AFLB 41 after 24 hrs by liquid growth inhibition assay; format: functional, Salmonella enterica subsp. enterica serovar Enteritidis; conditions: Salmonella enterica, AFLB 41, 24 h; summary of the method: as §2
[12] = test system: Salmonella enteritidis; assay: Antibacterial activity against Salmonella enteritidis AFLB 11 after 24 hrs by liquid growth inhibition assay; format: functional, Salmonella enterica subsp. enterica serovar Enteritidis; conditions: Salmonella enterica, AFLB 11, 24 h; summary of the method: as §2
[13] = test system: Salmonella enteritidis; assay: Antibacterial activity against Salmonella enteritidis ATCC 13076 after 24 hrs by liquid growth inhibition assay; format: functional, Salmonella enterica subsp. enterica serovar Enteritidis; conditions: Salmonella enterica, ATCC 13076, 24 h; summary of the method: as §2
[14] = test system: Salmonella enteritidis; assay: Antibacterial activity against Salmonella enteritidis PT8 after 24 hrs by liquid growth inhibition assay; format: functional, Salmonella enterica subsp. enterica serovar Enteritidis; conditions: Salmonella enterica, PT8, 24 h; summary of the method: as §2
[15] = Antibacterial activity against Salmonella newport clinical isolate after 24 hrs by liquid growth inhibition assay; format: functional, Salmonella enterica subsp. enterica serovar Newport; conditions: Salmonella enterica; summary of the method: as §2
[16] = Cytotoxicity against human MDA-MB-435 cells assessed as cell viability up to 100 uM after 24 hrs by MTT assay; format: cell-based; conditions: read-out: Activity
Summary of the method: (§3)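 MTT assay. MDA-MB-435 cells were kept in RPMI 1640 and MCF7 cells in DMEM, both with 10% FBS, penicillin and streptomycin, at 37 °C and 5% CO2. Cells were seeded at 1×10^4/well and grown 24 h. Samples came from 1 mM stocks in 10% DMSO/water, twofold diluted to 0.3125–100 µM, and applied for 24 h. MTT (5 mg/mL) was added for 3.5 h, then DMSO solubilization and A570. Viability is relative to untreated cells; triplicate, mean.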

[17] = Cytotoxicity against human MCF7 cells assessed as cell viability up to 100 uM after 24 hrs by MTT assay; format: cell-based; conditions: read-out: Activity; summary of the method: as §3
[18] = Cytotoxicity against human MDA-MB-435 cells assessed as cell viability at 3 uM after 24 hrs by MTT assay; format: cell-based; conditions: read-out: Activity
[19] = Cytotoxicity against human MCF7 cells assessed as cell viability at 3 uM after 24 hrs by MTT assay; format: cell-based; conditions: read-out: Activity
[20] = test system: Salmonella enterica subsp. enterica serovar Newport; assay: Inhibition of oxygen consumption in Salmonella newport clinical isolate at 25 uM after 35 mins by Gilson Clarke oxygraph analysis; format: functional; summary of the method: as §1
[21] = Stability of the compound at 200 uM after overnight incubation by spot on lawn method in the presence of chymotrypsin; format: ADME
[22] = Stability of the compound at 150 uM after 30 mins by RP-HPLC analysis in the presence of pepsin; format: ADME; conditions: 0.5 h
Summary of the method: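 Peptide (150 µM) was incubated at 37 °C with pepsin (4% w/w) in 0.1 N HCl. Aliquots taken at 0 and 30 min were quenched into 0.1 N NaOH/70% methanol and centrifuged. Supernatant was analysed by C18 RP-HPLC (15–50% isopropanol/water, 0.05% TFA, 35 min, UV 220 nm). Fragments were identified by MALDI-TOF.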

[23] = Bactericidal activity against Salmonella choleraesuis ATCC 10708 after 24 hrs; format: functional, Salmonella enterica subsp. enterica serovar Choleraesuis; conditions: Salmonella enterica, ATCC 10708, 24 h
Summary of the method: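 MBC: 10 μL from each clear well of the 24 h, 37 °C LB broth MIC plate spread on LB agar, incubated 24 h at 37 °C; MBC = lowest concentration with no growth on the plate.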

[24] = test system: Salmonella enteritidis; assay: Bactericidal activity against Salmonella enteritidis ATCC P76 after 24 hrs by liquid growth inhibition assay; format: functional, Salmonella enterica subsp. enterica serovar Enteritidis; conditions: Salmonella enterica, ATCC P76, 24 h
[25] = test system: Salmonella typhimurium; assay: Bactericidal activity against Salmonella Typhimurium ATCC 13311 after 24 hrs; format: functional, Salmonella enterica subsp. enterica serovar Typhimurium; conditions: Salmonella enterica, ATCC 13311, 24 h
Summary of the method: (§4)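 For MBC, 10 µL from each clear well of the 24 h, 37 °C LB broth-dilution plate was spread on LB agar and incubated 24 h at 37 °C. MBC was the lowest concentration giving no growth on agar.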

[26] = Bactericidal activity against Salmonella newport clinical isolate after 24 hrs; format: functional, Salmonella enterica subsp. enterica serovar Newport; conditions: Salmonella enterica; summary of the method: as §4
[27] = test system: Enterococcus faecalis; assay: Antibacterial activity against Enterococcus faecalis ATCC 19433; format: functional, organism-based
[28] = test system: Staphylococcus aureus; assay: Antibacterial activity against Staphylococcus aureus ATCC 6538; format: functional, organism-based
[29] = test system: Escherichia coli; assay: Antibacterial activity against Escherichia coli MC4100 up to 250 uM after 24 hrs by liquid growth inhibition assay; format: functional, organism-based; summary of the method: as §2
[30] = test system: Escherichia coli; assay: Antibacterial activity against Escherichia coli DH5alpha up to 250 uM after 24 hrs by liquid growth inhibition assay; format: functional, organism-based; conditions: DH5[alpha]; summary of the method: as §2
[31] = test system: Salmonella paratyphi; assay: Antibacterial activity against Salmonella paratyphi up to 250 uM after 24 hrs by liquid growth inhibition assay; format: functional, organism-based; conditions: Salmonella enterica subsp. enterica serovar Paratyphi A
[32] = Antibacterial activity against Salmonella heidelberg ATCC 8326 after 24 hrs by liquid growth inhibition assay; format: functional, Salmonella enterica subsp. enterica serovar Heidelberg; conditions: Salmonella enterica, ATCC 8326, 24 h; summary of the method: as §2
[33] = test system: Salmonella typhimurium; assay: Antibacterial activity against Salmonella Typhimurium ATCC 13311 after 24 hrs by liquid growth inhibition assay; format: functional, Salmonella enterica subsp. enterica serovar Typhimurium; conditions: Salmonella enterica, ATCC 13311, 24 h; summary of the method: as §2
[34] = test system: Salmonella enteritidis; assay: Antibacterial activity against Salmonella enteritidis AFLB 81 up to 250 uM after 24 hrs by liquid growth inhibition assay; format: functional, organism-based; conditions: Salmonella enterica subsp. enterica serovar Enteritidis; summary of the method: as §2
[35] = test system: Salmonella enteritidis; assay: Antibacterial activity against Salmonella enteritidis AFLB 41 up to 250 uM after 24 hrs by liquid growth inhibition assay; format: functional, organism-based; conditions: Salmonella enterica subsp. enterica serovar Enteritidis; summary of the method: as §2
[36] = test system: Salmonella enteritidis; assay: Antibacterial activity against Salmonella enteritidis AFLB 11 up to 250 uM after 24 hrs by liquid growth inhibition assay; format: functional, organism-based; conditions: Salmonella enterica subsp. enterica serovar Enteritidis; summary of the method: as §2
[37] = test system: Salmonella enteritidis; assay: Antibacterial activity against Salmonella enteritidis ATCC 13076 up to 250 uM after 24 hrs by liquid growth inhibition assay; format: functional, organism-based; conditions: Salmonella enterica subsp. enterica serovar Enteritidis; summary of the method: as §2
[38] = Cytotoxicity against human MDA-MB-435 cells assessed as cell viability at 0.3 to 100 uM after 24 hrs by MTT assay; format: cell-based; conditions: read-out: Activity; summary of the method: as §3
[39] = Cytotoxicity against human MCF7 cells assessed as cell viability at 0.3 to 100 uM after 24 hrs by MTT assay; format: cell-based; conditions: read-out: Activity; summary of the method: as §3
[40] = Thermostability in boiling water after 3 hrs; format: physicochemical; conditions: buffer

CC[C@H](C)[C@H](NC(=O)CNC(=O)[C@@H](NC(=O)[C@H](Cc1ccccc1)NC(=O)[C@H](Cc1ccc(O)cc1)NC(=O)[C@@H]1CCC(=O)NCC(=O)NCC(=O)N[C@@H](C)C(=O)NCC(=O)N[C@@H](Cc2cnc[nH]2)C(=O)N[C@@H](C(C)C)C(=O)N2CCC[C@H]2C(=O)N1)C(C)C)C(=O)NCC(=O)N[C@H](C(=O)N1CCC[C@H]1C(=O)N[C@H](C(=O)N[C@@H](CO)C(=O)N[C@@H](Cc1ccccc1)C(=O)N[C@@H](Cc1ccc(O)cc1)C(=O)NCC(=O)O)[C@@H](C)CC)[C@@H](C)O [MICROCIN J25] (GGAGHVPEYFVGIGTPISFYG-OH; lactam N-8)
inhibition [1]: Active | MIC [2]: 5 µM (≈ 10.5 µg/mL) | MIC [3]: 5 µM (≈ 10.5 µg/mL) | MIC [4]: 1.5 µM (≈ 3.16 µg/mL) | MIC [5]: 1.5 µM (≈ 3.16 µg/mL) | Activity [6]: inactive | Activity [7]: inactive | Activity [8]: inactive | MIC [9]: 2.8 µM (≈ 5.9 µg/mL) | MIC [10]: 1.7 µM (≈ 3.58 µg/mL) | MIC [11]: 1.6 µM (≈ 3.37 µg/mL) | MIC [12]: 2 µM (≈ 4.21 µg/mL) | MIC [13]: 1.8 µM (≈ 3.79 µg/mL) | MIC [14]: 1.5 µM (≈ 3.16 µg/mL) | MIC [15]: 0.5 µM (≈ 1.05 µg/mL) | viability at 24 h [16]: > 80% | viability at 24 h [17]: > 80%

COc1cccc2c1C(=O)c1c(O)c3c(c(O)c1C2=O)C[C@@](O)(C(=O)CO)C[C@@H]3O[C@H]1C[C@H](N)[C@H](O)[C@H](C)O1 [DOXORUBICIN]
viability at 24 h, 3 µM [18]: 20% | viability at 24 h, 3 µM [19]: 20%

CC[C@H](C)[C@@H]1NC(=O)CNC(=O)[C@H](C(C)C)NC(=O)[C@H](Cc2ccccc2)NC(=O)[C@H](Cc2ccc(O)cc2)NC(=O)[C@@H]2CCC(=O)NCC(=O)NCC(=O)N[C@@H](C)C(=O)N[C@@H](CSSC[C@@H](C(=O)O)NC(=O)[C@H](Cc3ccccc3)NC(=O)[C@H](CO)NC(=O)[C@H]([C@@H](C)CC)NC(=O)[C@@H]3CCCN3C(=O)[C@H]([C@@H](C)O)NC(=O)CNC1=O)C(=O)N[C@@H](Cc1cnc[nH]1)C(=O)N[C@@H](C(C)C)C(=O)N1CCC[C@H]1C(=O)N2 (GGACHVPEYFVGIGTPISFC-OH; disulfide 4-20; lactam N-8)
inhibition [20]: Active | Stability [21]: Unstable | Stability [22]: Unstable | MBC [23]: 125 µM (≈ 254 µg/mL) | MBC [24]: 125 µM (≈ 254 µg/mL) | MBC [25]: 125 µM (≈ 254 µg/mL) | MBC [26]: 31.2 µM (≈ 63.6 µg/mL) | Activity [27]: inactive | Activity [28]: inactive | Activity [29]: inactive | Activity [30]: inactive | MIC [4]: 90 µM (≈ 183 µg/mL) | Activity [31]: inactive | Activity [6]: inactive | MIC [32]: 83 µM (≈ 169 µg/mL) | MIC [33]: 75 µM (≈ 153 µg/mL) | MIC [9]: 85 µM (≈ 173 µg/mL) | Activity [34]: inactive | Activity [35]: inactive | Activity [36]: inactive | Activity [37]: inactive | MIC [14]: 80 µM (≈ 163 µg/mL) | MIC [15]: 25 µM (≈ 50.9 µg/mL) | viability at 24 h, up to 100 µM [38]: > 90% | viability at 24 h, up to 100 µM [39]: > 90% | Stability [40]: Stable

— ChEMBL document CHEMBL1944538, “Synthetic peptides derived from the sequence of a lasso peptide microcin J25 show antibacterial activity” (Bioorg Med Chem, 2012)
